Tests used:
[1] = Toxicity at a dose of 0.5 umol/kg/day against Pneumocystis carinii in rats; settings: rat, in vivo
Rattus norvegicus [2] = assay: The cysts/g of lung (% of control ) is calculated at a dose of 10.8 umol/kg/day against Pneumocystis carinii in rats; assay type: functional
How it was run: (§1)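 Rat *P. carinii* pneumonia model: furan dications given intravenously; lung cysts counted per g of lung tissue and expressed relative to pooled saline-treated control rats.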

[3] = Toxicity at a dose of 10.8 umol/kg/day against Pneumocystis carinii in rats; settings: rat, in vivo
Rattus norvegicus [4] = assay: The cysts/g of lung (% of control ) is calculated at a dose of 0.5 umol/kg/day against Pneumocystis carinii in rats; assay type: functional; how it was run: as §1
[5] = Toxicity at a dose of 10 umol/kg/day against Pneumocystis carinii in rats; settings: rat, in vivo
Rattus norvegicus [6] = assay: The cysts/g of lung (% of control ) is calculated at a dose of 10 umol/kg/day against Pneumocystis carinii in rats; assay type: functional; how it was run: as §1
Rattus norvegicus [7] = assay: The cysts/g of lung (% of control ) is calculated at a dose of 0.2 umol/kg/day against Pneumocystis carinii in rats; assay type: functional; how it was run: as §1
Rattus norvegicus [8] = assay: The cysts/g of lung (% of control ) is calculated at a dose of 10.6 umol/kg/day against Pneumocystis carinii in rats; assay type: functional; how it was run: as §1
[9] = Toxicity at a dose of 0.2 umol/kg/day against Pneumocystis carinii in rats; settings: rat, in vivo
[10] = Toxicity at a dose of 1.9 umol/kg day against Pneumocystis carinii in rats; settings: rat, in vivo
Rattus norvegicus [11] = assay: The cysts/g of lung (% of control ) is calculated at a dose of 0.2 umol/kg day against Pneumocystis carinii in rats; assay type: functional; how it was run: as §1
Rattus norvegicus [12] = assay: The cysts/g of lung (% of control ) is calculated at a dose of 0.9 umol/kg day against Pneumocystis carinii in rats; assay type: functional; how it was run: as §1
Rattus norvegicus [13] = assay: The cysts/g of lung (% of control ) is calculated at a dose of 1.9 umol/kg day against Pneumocystis carinii in rats; assay type: functional; how it was run: as §1
[14] = Toxicity at a dose of 0.2 umol/kg day against Pneumocystis carinii in rats; settings: rat, in vivo
[15] = Toxicity at a dose of 0.9 umol/kg day against Pneumocystis carinii in rats; settings: rat, in vivo
Rattus norvegicus [16] = assay: The cysts/g of lung (% of control ) is calculated at a dose of 9.4 umol/kg day against Pneumocystis carinii in rats; assay type: functional; how it was run: as §1
[17] = Toxicity at a dose of 10.6 umol/kg/day against Pneumocystis carinii in rats; settings: rat, in vivo
[18] = Toxicity at a dose of 9.7 umol/kg/day against Pneumocystis carinii in rats;; settings: rat, in vivo
Rattus norvegicus [19] = assay: The cysts/g of lung (% of control ) is calculated at a dose of 9.7 umol/kg/day against Pneumocystis carinii in rats; assay type: functional; how it was run: as §1
[20] = Toxicity at a dose of 10.4 umol/kg/day against Pneumocystis carinii in rats; settings: rat, in vivo
Rattus norvegicus [21] = assay: The cysts/g of lung (% of control ) is calculated at a dose of 10.4 umol/kg/day against Pneumocystis carinii in rats; assay type: functional; how it was run: as §1
Rattus norvegicus [22] = assay: The cysts/g of lung (% of control ) is calculated at a dose of 9.9 umol/kg/day against Pneumocystis carinii in rats; assay type: functional; how it was run: as §1
Rattus norvegicus [23] = assay: The cysts/g of lung (% of control ) is calculated at a dose of 1.0 umol/kg/day against Pneumocystis carinii in rats; assay type: functional; how it was run: as §1
[24] = Toxicity at a dose of 1.0 umol/kg/day against Pneumocystis carinii in rats; settings: rat, in vivo
Rattus norvegicus [25] = assay: The cysts/g of lung (% of control ) is calculated at a dose of 9.1 umol/kg/day against Pneumocystis carinii in rats; assay type: functional; how it was run: as §1
Rattus norvegicus [26] = assay: The cysts/g of lung (% of control ) is calculated at a dose of 0.9 umol/kg/day against Pneumocystis carinii in rats; assay type: functional; how it was run: as §1
[27] = Toxicity at a dose of 0.9 umol/kg/day against Pneumocystis carinii in rats; settings: rat, in vivo
[28] = Toxicity at a dose of 9.1 umol/kg/day against Pneumocystis carinii in rats; settings: rat, in vivo
[29] = Toxicity at a dose of 22.0 umol/kg/day against Pneumocystis carinii in rats;; settings: rat, in vivo
Rattus norvegicus [30] = assay: The cysts/g of lung (% of control ) is calculated at a dose of 13.3 umol/kg/day against Pneumocystis carinii in rats; assay type: functional; how it was run: as §1
[31] = Toxicity at a dose of 13.3 umol/kg/day against Pneumocystis carinii in rats; settings: rat, in vivo
Rattus norvegicus [32] = assay: The cysts/g of lung (% of control ) is calculated at a dose of 22.0 umol/kg/day against Pneumocystis carinii in rats; assay type: functional; how it was run: as §1
[33] = Toxicity at a dose of 0.03 umol/kg/day against Pneumocystis carinii in rats; settings: rat, in vivo
Rattus norvegicus [34] = assay: The cysts/g of lung (% of control ) is calculated at a dose of 0.03 umol/kg /day against Pneumocystis carinii in rats; assay type: functional
How it was run: (§2)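 P. carinii-infected rats dosed intravenously with the furan dication. Cysts were counted per g of lung tissue and expressed as % of the mean count of pooled saline-treated controls (n = 142).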

[35] = Toxicity at a dose of 0.3 umol/kg/day against Pneumocystis carinii in rats; settings: rat, in vivo
Rattus norvegicus [36] = assay: The cysts/g of lung (% of control ) is calculated at a dose of 0.3 umol/kg /day against Pneumocystis carinii in rats; assay type: functional; how it was run: as §2
[37] = Toxicity at a dose of 2.7 umol/kg/day against Pneumocystis carinii in rats; settings: rat, in vivo
Rattus norvegicus [38] = assay: The cysts/g of lung (% of control ) is calculated at a dose of 2.7 umol/kg/day against Pneumocystis carinii in rats; assay type: functional; how it was run: as §2
Rattus norvegicus [39] = assay: The cysts/g of lung (% of control ) is calculated at a dose of 4.8 umol/kg/day against Pneumocystis carinii in rats; assay type: functional; how it was run: as §1
[40] = Toxicity at a dose of 2.2 umol/kg /day against Pneumocystis carinii in rats; settings: rat, in vivo
Rattus norvegicus [41] = assay: The cysts/g of lung (% of control ) is calculated at a dose of 2.2 umol/kg/day against Pneumocystis carinii in rats; assay type: functional; how it was run: as §1
[42] = Toxicity at a dose of 1.1 umol/kg / day against Pneumocystis carinii in rats; settings: rat, in vivo
Rattus norvegicus [43] = assay: The cysts/g of lung (% of control ) is calculated at a dose of 1.1 umol/kg/day against Pneumocystis carinii in rats; assay type: functional; how it was run: as §1
Rattus norvegicus [44] = assay: The cysts/g of lung (% of control ) is calculated at a dose of 0.2 umol/kg /day against Pneumocystis carinii in rats; assay type: functional; how it was run: as §1
[45] = Toxicity at 10.4 a dose of umol/kg/day against Pneumocystis carinii in rats; settings: rat, in vivo

With `N=C(NCC1CC1)c1ccc(-c2ccc(-c3ccc(C(=N)NCC4CC4)cc3)o2)cc1` as the compound, how does the Toxicity [1] read?
The Toxicity was 0.

What about the Control (Rattus norvegicus [2]) of the same compound?
Its Control is 0.24%.

What about the Toxicity [3] of the same compound?
The Toxicity was 0.

And the Control (Rattus norvegicus [4])?
The Control was 3.25%.

For `CC(C)CNC(=N)c1ccc(-c2ccc(-c3ccc(C(=N)NCC(C)C)cc3)o2)cc1`, which Toxicity [5] is on record?
Its Toxicity is 0.

And the Control (Rattus norvegicus [6])?
The Control was 2.2%.

For `C/N=C(\N)c1ccc(-c2ccc(-c3ccc(/C(N)=N/C)cc3)o2)cc1`, which Control (Rattus norvegicus [7]) is on record?
The Control was 85.37%.

What about the Control (Rattus norvegicus [8]) of the same compound?
The Control was 0.16%.

And the Toxicity [9]?
Its Toxicity is 0.

Which Toxicity [10] does the source give for `N=C(NC1CCCC1)c1ccc(-c2ccc(-c3ccc(C(=N)NC4CCCC4)cc3)o2)cc1` here?
The Toxicity was 0.

And the Control (Rattus norvegicus [11])?
Its Control is 93.5%.

And the Control (Rattus norvegicus [12])?
Its Control is 0.11%.

What about the Control (Rattus norvegicus [13]) of the same compound?
The Control was 0.08%.

And the Toxicity [14]?
Its Toxicity is 0.

What about the Toxicity [15] of the same compound?
Its Toxicity is 0.

What about the Control (Rattus norvegicus [16]) of the same compound?
The Control was 0.03%.

Which results are given for `N=C(NC1CC1)c1ccc(-c2ccc(-c3ccc(C(=N)NC4CC4)cc3)o2)cc1`?
Control (Rattus norvegicus [7]): 129%; Control (Rattus norvegicus [2]): 0.03%; Toxicity [9]: 0

Which results are given for `CCCNC(=N)c1ccc(-c2ccc(-c3ccc(C(=N)NCCC)cc3)o2)cc1`?
Control (Rattus norvegicus [7]): 107.83%; Control (Rattus norvegicus [8]): 0.08%; Toxicity [9]: 0; Toxicity [17]: 0

With `CC(C)CC/N=C(\N)c1ccc(-c2ccc(-c3ccc(/C(N)=N/CCC(C)C)cc3)o2)cc1` as the compound, how does the Toxicity [18] read?
The Toxicity was 0.

And the Control (Rattus norvegicus [19])?
The Control was 2.38%.

With `N=C(NCCO)c1ccc(-c2ccc(-c3ccc(C(=N)NCCO)cc3)o2)cc1` as the compound, how does the Toxicity [20] read?
Its Toxicity is 0.

And the Control (Rattus norvegicus [21])?
Its Control is 0.6%.

For `N=C(NC1CCC1)c1ccc(-c2ccc(-c3ccc(C(=N)NC4CCC4)cc3)o2)cc1`, which Control (Rattus norvegicus [22]) is on record?
The Control was 0.05%.

And the Control (Rattus norvegicus [23])?
The Control was 0.67%.

What about the Toxicity [24] of the same compound?
The Toxicity was 0.

Which Control (Rattus norvegicus [25]) does the source give for `N=C(NC1CCCCC1)c1ccc(-c2ccc(-c3ccc(C(=N)NC4CCCCC4)cc3)o2)cc1` here?
The Control was 0.02%.

And the Control (Rattus norvegicus [26])?
The Control was 26.28%.

What about the Toxicity [27] of the same compound?
The Toxicity was 0.

And the Toxicity [28]?
The Toxicity was 0.

Which results are given for `N=C(N)c1ccc(OCCCCCOc2ccc(C(=N)N)cc2)cc1` [PENTAMIDINE]?
Toxicity [29]: Local toxicity; Control (Rattus norvegicus [30]): 0.61%; Toxicity [31]: 0; Control (Rattus norvegicus [32]): 1.46%

For `N=C(N)c1ccc(-c2ccc(-c3ccc(C(=N)N)cc3)o2)cc1` [FURAMIDINE], which Toxicity [33] is on record?
The Toxicity was 0.

And the Control (Rattus norvegicus [34])?
The Control was 21.97%.

And the Toxicity [35]?
Its Toxicity is 0.

And the Control (Rattus norvegicus [36])?
The Control was 5.38%.

And the Toxicity [37]?
Its Toxicity is 0.

And the Control (Rattus norvegicus [38])?
Its Control is 5.65%.

What does the source list for `N=C(NCC1CCCCC1)c1ccc(-c2ccc(-c3ccc(C(=N)NCC4CCCCC4)cc3)o2)cc1`?
Control (Rattus norvegicus [8]): 43.9%; Toxicity [17]: 0

For `CCC(CC)NC(=N)c1ccc(-c2ccc(-c3ccc(C(=N)NC(CC)CC)cc3)o2)cc1`, which Control (Rattus norvegicus [39]) is on record?
The Control was 24.43%.

Which results are given for `CC(C)NC(=N)c1ccc(-c2ccc(-c3ccc(C(=N)NC(C)C)cc3)o2)cc1`?
Toxicity [40]: 0; Control (Rattus norvegicus [41]): 8.41%; Toxicity [42]: 0; Control (Rattus norvegicus [43]): 11.73%; Control (Rattus norvegicus [2]): 0.2%; Toxicity [9]: 0; Toxicity [3]: 0; Control (Rattus norvegicus [44]): 169%

Which results are given for `CC/N=C(\N)c1ccc(-c2ccc(-c3ccc(/C(N)=N/CC)cc3)o2)cc1`?
Toxicity [45]: 0; Control (Rattus norvegicus [21]): 0.05%
